# Screens deposited in PubChem by several laboratories.
# Shown are actives, neighbours in structure and some others; about 3.4% of the full set was active somewhere.
# TMEM16A act: TMEM16A chloride channel activators or potentiators, primary screen, cell-based, HTS; Anoctamin-1 (Mus musculus), Q8BHY3; HEK293 TMEM16A/YFP-H148Q/I152L, iodide quench fluorescence; hits give low values; B-score at 10 µM; 340,000 tested, 0.3% active;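 active = fluorescence-ratio B-score plate-corrected deviation score at least 3 library SD below zero, with starting fluorescence score within 5 deviations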;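 also: channel opened by trigger with iodide after compound preincubation; score built on the fluorescence ratio of max minus min over baseline; more negative score means more quench and so TMEM16A activation or potentiation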
# MC4R antag cAMP: MC4R antagonists of cAMP signaling, primary screen, cell-based, TR-FRET, antagonist arm of biased-ligand search. Melanocortin receptor 4 (Homo sapiens), P32245. MC4R-expressing cells, MTII-stimulated cAMP, LANCE TR-FRET. inhibition, % at 6.5 µM. 360,000 tested, 0.48% active. AID 540295, 2011;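 active = inhibition above its plate's cutoff, the mean of tested wells on that plate plus 3 SD, cut at about 29% in these data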;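 also: 0% = Melanotan II alone and 100% = Melanotan II plus saturating MCL0020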
# Target sequence (P32245 whole entry, looked up): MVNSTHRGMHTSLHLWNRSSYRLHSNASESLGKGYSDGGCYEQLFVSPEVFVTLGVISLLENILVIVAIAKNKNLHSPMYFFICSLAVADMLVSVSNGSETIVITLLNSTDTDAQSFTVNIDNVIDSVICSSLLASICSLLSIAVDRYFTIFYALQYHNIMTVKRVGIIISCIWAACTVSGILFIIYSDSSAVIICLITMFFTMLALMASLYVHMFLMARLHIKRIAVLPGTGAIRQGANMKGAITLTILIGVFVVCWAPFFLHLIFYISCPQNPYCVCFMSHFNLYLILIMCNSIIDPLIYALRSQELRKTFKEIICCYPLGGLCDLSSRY
#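 Test system: U2OS cells stably expressing human melanocortin 4 receptor (MC4R); also added: Melanotan II challenge; compound: 6.5 µM single dose; timing: 30-min compound preincubation, 1-h Melanotan II challenge, 1-h detection, room temperature; signal: Eu-cAMP/anti-cAMP TR-FRET, emission 671 nm; repeats: one well per compound, no replicates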
# MC4R ag barr: MC4R agonists recruiting beta-arrestin, primary screen, cell-based, luminescence, agonist arm of biased-ligand search. U2OS MC4R beta-arrestin complementation; percent of melanotan II response, DMSO zero. activation, % at 8.9 µM. Melanocortin receptor 4 (Homo sapiens), P32245. 360,000 tested, 0.98% active;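 active = activation above a per-plate cutoff, the mean activation of sample wells on that plate plus 3 SD, cut at about 8% in these data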
# HTR2A ag: mouse Htr2a agonists via beta-arrestin recruitment, primary screen, cell-based, luminescence | 5-hydroxytryptamine receptor 2A (Mus musculus), P35363 | CHO-K1 mHTR2A beta-arrestin complementation; percent of 30 µM serotonin response | activation, % at 7.6 µM | 360,000 tested, 0.66% active | AID 624169, 2012;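 active = activation above a run cutoff, the mean activation of all tested compounds plus 3 SD, cut at about 14% in these data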;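 also: 0% = plate median of compound wells and 100% = 30 µM serotonin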
# beta cell repl: inducers of MIN6 beta-cell proliferation, primary screen, ATP luminescence, uHTS; 330,000 tested, 0.29% active; AID 2380, 2010; MIN6 cells proliferation, ATPlite luminescence, 48 h; cells starved in 0.2% serum; 100% = growth in 10% serum; proliferation, % at 10 µM;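 active = compounds whose signal lies at least 3.5 SD above the mean of all wells on their plate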;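 also: 0% = DMSO-treated cells in low-serum medium and 100% = 10% serum control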
# TMEM16A inh: TMEM16A chloride channel inhibitors, primary screen, cell-based, HTS | 310,000 tested, 1.2% active | Anoctamin-1 (Mus musculus), Q8BHY3 | HEK293 TMEM16A/YFP iodide influx fluorescence, ionomycin | normalized B-score (activity score, 25-100; higher = stronger inhibition) at 10 µM;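 active = ratio plate-corrected score three or more library SD toward inhibition, starting fluorescence score within five deviations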;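 also: score derived from kinetic fluorescence span divided by baseline fluorescence per well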
# cAMP nonselect: nonselective cAMP signaling inhibitors, parental cells, counter-screen for MC4R biased antagonist project, cell-based, TR-FRET, U2OS, forskolin, triplicate; shares compounds with MC4R antag cAMP; LANCE TR-FRET; inhibition, % at 6.5 µM; 1,600 tested, 26% active;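 active = mean inhibition over triplicates above the low-control well mean plus 3 SD, set per campaign, cut at about 13% in these data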;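 also: signal is single emission at 671 nm which falls as cellular cAMP rises; 0% = forskolin-stimulated wells and 100% = buffer without forskolin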
# MC4R antag conf: MC4R cAMP antagonists, retest, confirmation, cell-based, TR-FRET; 1,600 tested, 27% active; shares compounds with MC4R antag cAMP; MC4R-expressing cells, MTII-stimulated cAMP; inhibition, % at 6.5 µM; in the data active = inhibition above about 29%;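 also: 0% = agonist stimulated wells alone and 100% = agonist stimulated wells plus saturating reference antagonist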
# Starred values were filed as active, the others as inactive; i = inactive; · = no result given; + = active, no number.
SMILES,TMEM16A act,MC4R antag cAMP,MC4R ag barr,HTR2A ag,beta cell repl,TMEM16A inh,cAMP nonselect,MC4R antag conf
Cc1cccc2c1NC(=O)/C2=C\C(=O)c1cccs1,i,30.3*,-1.4,-4.8,-5.7,i,3.3,4.3
CC(=O)Nc1cc(-c2ccc(C(=O)N3CCOCC3)cc2)cn2c(-c3cccc(C(F)(F)F)c3)cnc12,·,20.1,5.0,3.5,·,·,·,·
Cc1ccc(C(=O)C2C(=O)C3CCC2C3)cc1 (centres undefined),·,5.5,-2.0,-3.7,·,·,·,·
Cc1ccc(NC(=O)NC2CC(=O)N(c3ccc4c(c3)OCCO4)C2)c(C)c1 (centres undefined),i,-5.0,-0.6,5.6,4.1,i,·,·
CCc1c(N)nc(N)nc1Nc1ccccc1C,i,1.3,-1.6,0.9,·,·,·,·
Cc1cnc(CNC(=O)c2ccc3sc([C@H]4C[C@H](O)[C@@H](CO)O4)nc3c2)cn1,·,-3.3,0.6,-0.2,·,·,·,·
O=C(c1ccc(Cl)c(S(=O)(=O)N2CCc3ccccc32)c1)N1CCN(c2ccccc2O)CC1,i,18.5,-1.9,-1.6,-6.7,·,·,·
CC(OC(=O)c1cccc(N2C(=O)c3ccccc3C2=O)c1)C(=O)Nc1ccc(N(C)C)cc1 (centres undefined),i,32.7*,-0.4,-3.2,-3.5,i,-7.1,-14.5
CCN(c1ccccc1)S(=O)(=O)c1ccc(OC)c(NC(=O)Cn2cnc3c2c(=O)n(C)c(=O)n3C)c1,i,41.4*,6.2,2.9,-3.9,i,3.9,10.2
O=C1C=CC(=O)N1CCNc1ncc(C(F)(F)F)cc1Cl,i,52.8*,-1.5,-5.4,-5.4,·,-4.6,23.7
Cc1nc(SCC(=O)N2CCCCCC2)c2c(=O)n(C)c(=O)n(CC(C)C)c2n1,i,32.6*,0.6,4.7,·,·,3.1,12.7
CCOC(=O)C1CCN(C(=O)c2ccc(OCC(=O)Nc3cccc(C(F)(F)F)c3)cc2)CC1,i,3.0,-0.6,-8.9,-5.6,i,·,·
NS(=O)(=O)c1ccc(NC(=O)COC(=O)CSc2n[nH]c(-c3ccccc3)n2)cc1,i,38.6*,-1.0,1.4,0.2,i,8.8,-3.1
O=C(COC(=O)CNC(=O)c1cccc(OC(F)F)c1)NCc1ccc2c(c1)OCO2,i,32.7*,-2.2,-5.9,0.0,·,19.6*,39.6*
COC(=O)COc1ccc(S(=O)(=O)Nc2ccccc2C(=O)OC)cc1,i,35.1*,-0.7,-2.3,-0.8,i,20.8*,35.0*
CC1C=CCC2C(=O)N(c3cccc(C(=O)Nc4ccc(F)cc4)c3)C(=O)C12 (centres undefined),i,2.9,-2.1,-9.1,3.5,i,·,·
CC(C)Cc1nc2n[nH]c(N)c2c2c1CCCC2,i,5.4,0.6,5.9,1.7,i,·,·
CCCC(=O)NC1=C(Cl)C(=O)c2ccccc2C1=O,i,92.8*,-1.3,-3.6,·,·,78.4*,106.2*
Cc1c(Cl)cccc1N1C(=O)C(N2C(=O)c3cccc([N+](=O)[O-])c3C2=O)C1c1cccs1 (centres undefined),i,34.8*,-4.4,0.4,-2.3,i,-6.5,-3.7
OCCC1CN(Cc2ccccn2)CCN1C1CCCC1 (centres undefined),i,37.5*,-0.1,1.1,-2.4,i,21.4*,9.0
O=C1OC(c2ccccc2)=NC12CC2c1ccc(Cl)cc1 (centres undefined),i,28.7*,-0.5,1.5,-5.6,i,-0.1,3.9
O=C1COc2ccc(C(=O)COc3ccc(Cl)cc3Br)cc2N1,i,13.8,-2.2,-6.3,-0.4,i,·,·
O=C(COC(=O)c1ccncc1)NCCCc1ccccc1,i,29.6*,1.8,-2.5,-0.1,i,2.1,7.3
O=C(Cc1ccc(Cl)cc1)c1c[nH]c(C(=O)NCc2cccnc2)c1,i,32.2*,-2.1,-5.8,-3.3,i,1.9,1.3
Cc1cc(O)ccc1-c1cccc2nccn12,·,-2.0,-0.9,1.6,·,·,·,·
SMILES,TMEM16A act,MC4R antag cAMP,MC4R ag barr,HTR2A ag,beta cell repl,TMEM16A inh,cAMP nonselect,MC4R antag conf
C=CCn1c(C)cc(/C([O-])=C(/C(=S)Nc2ccc(OC(F)F)cc2)[n+]2ccc(N(C)C)cc2)c1C,i,28.6*,2.1,-3.8,-1.4,i,1.9,4.4
CN1CCC(Oc2ccc(Sc3ccccc3)cc2)CC1,i,-1.4,-0.1,-4.7,-3.1,i,·,·
CCCCOc1ccc(C(=O)N/C(=C\c2cccc([N+](=O)[O-])c2)C(=O)OC(C)C)cc1,i,11.5,3.9,-2.2,-2.6,i,·,·
COc1ccc2[nH]c3c(=S)nc[nH]c3c2c1,i,37.8*,-1.7,0.7,2.5,i,4.5,12.7
COc1cc2c(cc1NC(=O)c1ccc(C)c([N+](=O)[O-])c1)oc1ccccc12,i,3.3,1.4,4.0,0.0,i,·,·
COc1cc(CNCc2ccccn2)ccc1OCc1ccc(Cl)c(Cl)c1,i,-2.0,3.2,-6.9,-5.5,i,·,·
O=C(CCN1CCOCC1)c1ccc2c(c1)OCCO2,i,30.3*,-0.6,-4.8,-6.0,i,6.8,23.5
O=C(NCc1ccccc1)c1cc(C2CCCN(C(=O)c3ccccc3)C2)on1 (centres undefined),·,-2.4,0.6,2.5,·,·,·,·
COc1ccc([N+](=O)[O-])c(C=CC(=O)c2ccccn2)c1,·,29.8*,-0.2,6.8,·,·,-0.9,13.5
CN(Cc1ccccc1)Cc1ccccc1C(O)c1ccccc1 (centres undefined),i,5.7,2.6,4.8,·,·,·,·
